Source: ChEMBL document CHEMBL1157620, “1-(Aryl)-6-[alkoxyalkyl]-3-azabicyclo[3.1.0]hexanes and 6-(aryl)-6-[alkoxyalkyl]-3-azabicyclo[3.1.0]hexanes: a new series of potent and selective triple reuptake inhibitors” (J Med Chem, 2010)

Experiments:
[1] = target: T1, Sodium-dependent dopamine transporter (Homo sapiens, UniProt Q01959); assay: Displacement of [3H]WIN-35428 from human recombinant DAT expressed in BacMam virus-transduced cells by scintillation proximity assay; assay type: cell-based
[2] = target: T2, Sodium-dependent noradrenaline transporter (Homo sapiens, UniProt P23975); assay: Displacement of [3H]nisoxetine from human recombinant NET expressed in BacMam virus-transduced cells by scintillation proximity assay; assay type: cell-based
Summary of the method: (§1)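 BacMam-transduced membranes in SPA format. SERT: 1 mg/mL beads, 6 μg/mL membranes, 3 nM [3H]citalopram. NET: 2 mg/mL beads, 40 μg/mL membranes, 10 nM [3H]nisoxetine. Incubated overnight at room temperature; pKi from pIC50 by Cheng-Prusoff.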

[3] = target: T3, Sodium-dependent serotonin transporter (Homo sapiens, UniProt P31645); assay: Displacement of [3H]citalopram from human recombinant SERT expressed in BacMam virus-transduced cells by scintillation proximity assay; assay type: cell-based; summary of the method: as §1
[4] = Blood clearance in rat; assay type: ADME, organism-based
[5] = Half life in rat; assay type: ADME, organism-based; details: in vivo
[6] = Volume of distribution in rat; assay type: ADME, organism-based; details: in vivo
[7] = Bioavailability in rat; assay type: ADME, organism-based; details: in vivo
Brain = assay: (§2) Fraction unbound in rat brain; assay type: ADME, tissue-based
[8] = target: Sodium-dependent serotonin transporter (Rattus norvegicus, UniProt P31652); assay: Displacement of [3H]citalopram from rat cortex SERT by filtration binding assay
Summary of the method: (§3)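 Native brain tissue filtration binding, run as for the recombinant transporters. SERT on rat or mouse cortex (20 and 7 μg protein/well respectively). NET on rat hippocampus (40 μg/well). DAT on rat striatum (20 μg/well).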

Cytochrome P450 1A2 = target: T4, Cytochrome P450 1A2 (Homo sapiens, UniProt P05177); assay: Inhibition of human CYP1A2 by fluorescence assay; assay type: ADME
T4 sequence (P05177 whole entry): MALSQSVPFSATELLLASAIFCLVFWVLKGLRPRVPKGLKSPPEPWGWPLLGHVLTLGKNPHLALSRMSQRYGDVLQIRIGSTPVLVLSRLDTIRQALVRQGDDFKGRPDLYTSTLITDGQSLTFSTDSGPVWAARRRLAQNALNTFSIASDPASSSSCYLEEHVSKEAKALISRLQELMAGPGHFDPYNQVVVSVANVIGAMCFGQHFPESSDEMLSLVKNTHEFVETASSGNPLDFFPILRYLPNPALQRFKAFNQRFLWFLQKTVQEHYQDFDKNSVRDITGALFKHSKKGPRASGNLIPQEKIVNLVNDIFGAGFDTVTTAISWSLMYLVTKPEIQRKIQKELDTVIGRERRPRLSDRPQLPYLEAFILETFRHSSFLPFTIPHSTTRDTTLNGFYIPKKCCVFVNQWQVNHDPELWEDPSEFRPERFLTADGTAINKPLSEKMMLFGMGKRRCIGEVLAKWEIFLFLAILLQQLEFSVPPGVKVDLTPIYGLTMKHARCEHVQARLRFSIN
Summary of the method: (§4)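 Recombinant human P450 bactosomes (0.1 mg/mL) in 50 mM phosphate, pH 7.4. Test compound at 0.1-10 μM, preincubated 10 min at 37 °C with fluorogenic substrate: ethoxyresorufin 0.5 μM (1A2), FCA 50 μM (2C9), BMC 10 μM (2C19), MMC 10 μM (2D6).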

Cytochrome P450 2C9 = Cytochrome P450 2C9 (Homo sapiens, UniProt P11712); assay: Inhibition of human CYP2C9 by fluorescence assay; assay type: ADME; summary of the method: as §4
Cytochrome P450 2C19 = Cytochrome P450 2C19 (Homo sapiens, UniProt P33261); assay: Inhibition of human CYP2C19 by fluorescence assay; assay type: ADME; summary of the method: as §4
Cytochrome P450 2D6 = Cytochrome P450 2D6 (Homo sapiens, UniProt P10635); assay: Inhibition of human […] by fluorescence assay; assay type: ADME; summary of the method: as §4
Cytochrome P450 3A4 = Cytochrome P450 3A4 (Homo sapiens, UniProt P08684); assay: Inhibition of human CYP3A4 by fluorescence assay
Liver microsomes [9] = assay: Intrinsic clearance in human liver microsomes assessed per gram of protein at 0.5 uM after 30 mins by HPLC-MS/MS analysis; assay type: ADME, Microsome; details: microsomes, 0.5 h, 0.5 µM
Summary of the method: (§5)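 Compound at 0.5 μM with rat or human liver microsomes (0.5 mg protein/mL), 50 mM phosphate, pH 7.4, 37 °C, started with NADPH. Sampled at 0-30 min, acetonitrile quench, HPLC-MS/MS. CLi from first-order elimination constant, scaled assuming 52.5 mg microsomal protein/g.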

Liver microsomes [10] = assay: Intrinsic clearance in rat liver microsomes assessed per gram of protein at 0.5 uM after 30 mins by HPLC-MS/MS analysis; assay type: ADME, Microsome; details: microsomes, 0.5 h, 0.5 µM; summary of the method: as §5
[11] = Ratio of drug level in brain to blood in rat; assay type: ADME, tissue-based; details: read-out: BBR
[12] = as §2; assay type: ADME, tissue-based; details: brain
[13] = target: T3, Sodium-dependent serotonin transporter; assay: Inhibition of [3H]serotonin reuptake at human SERT expressed in LLCPK cells by scintillation proximity assay; assay type: cell-based
Summary of the method: (§6)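 Uptake-SPA on stably transfected LLCPK cells in HEPES buffer, pH 7.4. SERT: 25000 cells/well, 1.5 mg/mL beads, 35 nM [3H]serotonin. NET: 50000 cells/well, 1.5 mg/mL beads, 45 nM [3H]noradrenalin. DAT: 75000 cells/well, 2 mg/mL beads, 75 nM [3H]dopamine. Concentrations are those of the substrate addition. 1 h at room temperature; 4-parameter fit.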

[14] = target: T2, Sodium-dependent noradrenaline transporter; assay: Inhibition of [3H]noradrenalin reuptake at human NET expressed in LLCPK cells by scintillation proximity assay; assay type: cell-based; summary of the method: as §6
[15] = target: T1, Sodium-dependent dopamine transporter; assay: Inhibition of [3H]dopamine reuptake at human DAT expressed in LLCPK cells by scintillation proximity assay; assay type: cell-based; summary of the method: as §6
[16] = target: Alpha-1A adrenergic receptor (Homo sapiens, UniProt P35348); assay: Inhibition of adrenergic alpha1A receptor
[17] = target: 5-hydroxytryptamine receptor 2A (Homo sapiens, UniProt P28223); assay: Inhibition of 5HT2A receptor
Histamine H1 receptor = Histamine H1 receptor (Homo sapiens, UniProt P35367); assay: Inhibition of histamine H1 receptor
[18] = target: Muscarinic acetylcholine receptor M1 (Homo sapiens, UniProt P11229); assay: Inhibition of muscarinic M1 receptor
[19] = target: Muscarinic acetylcholine receptor M2 (Homo sapiens, UniProt P08172); assay: Inhibition of muscarinic M2 receptor
[20] = target: Muscarinic acetylcholine receptor M3 (Homo sapiens, UniProt P20309); assay: Inhibition of muscarinic M3 receptor
[21] = target: Muscarinic acetylcholine receptor M4 (Homo sapiens, UniProt P08173); assay: Inhibition of muscarinic M4 receptor
[22] = target: Muscarinic acetylcholine receptor M5 (Homo sapiens, UniProt P08912); assay: Inhibition of muscarinic M5 receptor
[23] = target: T5, Voltage-gated inwardly rectifying potassium channel KCNH2 (Homo sapiens, UniProt Q12809); assay: Inhibition of human ERG assessed as blockade of channel current by electrophysiology assay
[24] = target: T5, Voltage-gated inwardly rectifying potassium channel KCNH2; assay: Displacement of [3H][…] from human ERG by scintillation proximity assay
Summary of the method: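 SPA-format [³H]dofetilide binding to hERG, with bound signal read on a plate imager. The value is reported as a binding pKi.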

Transporter = Transporter (Rattus norvegicus, UniProt Q63380); assay: Displacement of [N-methyl-3H]nisoxetine from rat hippocampus NET by filtration binding assay; assay type: tissue-based; summary of the method: as §3
[25] = target: Sodium-dependent dopamine transporter (Rattus norvegicus, UniProt P23977); assay: Displacement of [N-methyl-3H]WIN-35428 from rat striatum DAT by filtration binding assay; summary of the method: as §3
[26] = target: Sodium-dependent serotonin transporter (Mus musculus, UniProt Q60857); assay: Displacement of [3H]citalopram from mouse cortex SERT by filtration binding assay; summary of the method: as §3
[27] = target: T3, Sodium-dependent serotonin transporter; assay: Displacement of [3H]citalopram from human recombinant SERT expressed in LLCPK cells by liquid scintillation counting; assay type: cell-based
Summary of the method: (§7)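 Filtration binding on stably transfected LLCPK cell membranes, 2 h at room temperature. SERT: 0.25 nM [3H]citalopram, about 2.5 μg protein/well, NSB with 10 μM fluoxetine. NET: 1.5 nM [3H]nisoxetine, 4.8 μg/well, NSB with 10 μM desipramine. DAT: 10 nM [3H]WIN-35,428, 9.6 μg/well, NSB with 10 μM GBR-12909. Filter-bound radioactivity counted; 4-parameter fit, pKi by Cheng-Prusoff.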

[28] = target: T2, Sodium-dependent noradrenaline transporter; assay: Displacement of [N-methyl-3H]nisoxetine from human recombinant NET expressed in LLCPK cells by liquid scintillation counting; assay type: cell-based; summary of the method: as §7
[29] = target: T1, Sodium-dependent dopamine transporter; assay: Displacement of [N-methyl-3H]WIN-35428 from human recombinant DAT expressed in LLCPK cells by liquid scintillation counting; assay type: cell-based; summary of the method: as §7

T3 sequence (P31645 whole entry): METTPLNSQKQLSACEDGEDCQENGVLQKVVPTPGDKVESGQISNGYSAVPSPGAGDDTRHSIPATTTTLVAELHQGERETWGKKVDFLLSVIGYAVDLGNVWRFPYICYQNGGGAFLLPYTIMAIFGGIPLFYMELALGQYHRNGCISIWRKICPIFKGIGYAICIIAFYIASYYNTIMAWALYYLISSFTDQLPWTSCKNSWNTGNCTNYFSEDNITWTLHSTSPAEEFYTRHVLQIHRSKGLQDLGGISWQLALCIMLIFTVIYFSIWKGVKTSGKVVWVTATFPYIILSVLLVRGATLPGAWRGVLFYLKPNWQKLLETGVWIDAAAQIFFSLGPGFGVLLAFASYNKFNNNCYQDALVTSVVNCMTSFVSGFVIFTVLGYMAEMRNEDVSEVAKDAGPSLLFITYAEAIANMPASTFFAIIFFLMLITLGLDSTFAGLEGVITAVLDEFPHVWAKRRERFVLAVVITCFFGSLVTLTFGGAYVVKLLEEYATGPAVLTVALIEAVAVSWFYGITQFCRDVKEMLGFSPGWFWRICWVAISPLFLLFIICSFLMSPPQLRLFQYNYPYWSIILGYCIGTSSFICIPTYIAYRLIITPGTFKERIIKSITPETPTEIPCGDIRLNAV
T2 sequence (P23975 whole entry): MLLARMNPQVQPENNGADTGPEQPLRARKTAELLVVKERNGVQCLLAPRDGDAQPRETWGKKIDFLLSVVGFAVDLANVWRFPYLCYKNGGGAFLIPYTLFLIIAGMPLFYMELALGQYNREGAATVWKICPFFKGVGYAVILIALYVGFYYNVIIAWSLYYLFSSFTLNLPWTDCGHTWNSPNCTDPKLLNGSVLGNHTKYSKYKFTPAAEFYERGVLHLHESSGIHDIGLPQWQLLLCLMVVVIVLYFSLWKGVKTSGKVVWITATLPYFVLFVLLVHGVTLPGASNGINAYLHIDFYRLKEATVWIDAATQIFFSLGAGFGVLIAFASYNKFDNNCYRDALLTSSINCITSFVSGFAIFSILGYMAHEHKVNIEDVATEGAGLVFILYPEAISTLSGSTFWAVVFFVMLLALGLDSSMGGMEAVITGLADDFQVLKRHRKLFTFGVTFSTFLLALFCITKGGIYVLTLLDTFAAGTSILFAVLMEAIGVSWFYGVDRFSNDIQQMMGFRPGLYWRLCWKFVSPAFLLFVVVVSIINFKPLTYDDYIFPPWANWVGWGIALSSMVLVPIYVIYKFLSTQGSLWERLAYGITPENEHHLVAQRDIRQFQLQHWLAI
T1 sequence (Q01959 whole entry): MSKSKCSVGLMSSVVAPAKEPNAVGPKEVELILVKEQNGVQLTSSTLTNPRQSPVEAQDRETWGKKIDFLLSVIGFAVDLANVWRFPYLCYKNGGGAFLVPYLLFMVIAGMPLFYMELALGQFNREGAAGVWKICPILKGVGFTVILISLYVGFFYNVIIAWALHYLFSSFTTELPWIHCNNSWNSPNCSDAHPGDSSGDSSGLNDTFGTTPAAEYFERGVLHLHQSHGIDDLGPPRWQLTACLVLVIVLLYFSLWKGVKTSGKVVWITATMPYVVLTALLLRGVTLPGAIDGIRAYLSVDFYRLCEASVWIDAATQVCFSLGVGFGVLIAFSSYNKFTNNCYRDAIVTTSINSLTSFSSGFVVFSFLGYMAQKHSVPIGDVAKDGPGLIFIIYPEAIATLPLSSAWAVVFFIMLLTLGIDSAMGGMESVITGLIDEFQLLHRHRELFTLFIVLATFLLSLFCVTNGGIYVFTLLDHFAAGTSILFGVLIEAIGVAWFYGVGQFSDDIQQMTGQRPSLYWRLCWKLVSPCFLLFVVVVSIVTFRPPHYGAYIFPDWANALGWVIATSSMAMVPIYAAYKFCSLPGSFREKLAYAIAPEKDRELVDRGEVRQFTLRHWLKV
Sequence of Sodium-dependent serotonin transporter (Rattus norvegicus, UniProt P31652) (P31652 whole entry): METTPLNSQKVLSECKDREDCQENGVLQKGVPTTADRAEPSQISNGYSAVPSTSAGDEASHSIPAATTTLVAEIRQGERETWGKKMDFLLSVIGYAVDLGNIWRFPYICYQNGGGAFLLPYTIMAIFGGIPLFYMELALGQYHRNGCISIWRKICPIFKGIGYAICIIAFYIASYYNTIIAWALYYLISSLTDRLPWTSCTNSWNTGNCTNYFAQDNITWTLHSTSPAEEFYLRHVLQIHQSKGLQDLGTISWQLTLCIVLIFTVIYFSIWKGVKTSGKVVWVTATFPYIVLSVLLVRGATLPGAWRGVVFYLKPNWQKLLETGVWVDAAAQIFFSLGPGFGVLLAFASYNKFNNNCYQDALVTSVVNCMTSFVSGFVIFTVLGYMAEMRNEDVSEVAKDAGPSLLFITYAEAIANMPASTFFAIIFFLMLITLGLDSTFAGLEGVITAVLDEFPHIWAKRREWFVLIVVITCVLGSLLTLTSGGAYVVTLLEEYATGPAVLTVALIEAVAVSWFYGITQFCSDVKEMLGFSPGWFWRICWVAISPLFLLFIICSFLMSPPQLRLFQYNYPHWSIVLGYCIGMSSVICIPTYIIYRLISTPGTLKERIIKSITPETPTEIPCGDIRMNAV
Sequence of Cytochrome P450 2D6 (P10635 whole entry): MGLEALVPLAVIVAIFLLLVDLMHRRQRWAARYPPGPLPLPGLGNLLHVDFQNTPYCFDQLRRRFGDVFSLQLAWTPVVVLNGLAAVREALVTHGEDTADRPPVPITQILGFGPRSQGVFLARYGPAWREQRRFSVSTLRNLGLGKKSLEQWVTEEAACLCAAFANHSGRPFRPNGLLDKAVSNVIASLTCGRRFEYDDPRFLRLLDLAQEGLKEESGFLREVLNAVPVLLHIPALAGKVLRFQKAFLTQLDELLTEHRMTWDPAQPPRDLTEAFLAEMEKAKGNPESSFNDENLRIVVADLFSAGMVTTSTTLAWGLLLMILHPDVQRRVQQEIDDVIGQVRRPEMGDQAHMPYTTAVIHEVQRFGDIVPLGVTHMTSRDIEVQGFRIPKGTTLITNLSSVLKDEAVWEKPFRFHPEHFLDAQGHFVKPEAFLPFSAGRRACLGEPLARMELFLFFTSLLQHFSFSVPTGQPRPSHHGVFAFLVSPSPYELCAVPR
T5 sequence (Q12809 whole entry): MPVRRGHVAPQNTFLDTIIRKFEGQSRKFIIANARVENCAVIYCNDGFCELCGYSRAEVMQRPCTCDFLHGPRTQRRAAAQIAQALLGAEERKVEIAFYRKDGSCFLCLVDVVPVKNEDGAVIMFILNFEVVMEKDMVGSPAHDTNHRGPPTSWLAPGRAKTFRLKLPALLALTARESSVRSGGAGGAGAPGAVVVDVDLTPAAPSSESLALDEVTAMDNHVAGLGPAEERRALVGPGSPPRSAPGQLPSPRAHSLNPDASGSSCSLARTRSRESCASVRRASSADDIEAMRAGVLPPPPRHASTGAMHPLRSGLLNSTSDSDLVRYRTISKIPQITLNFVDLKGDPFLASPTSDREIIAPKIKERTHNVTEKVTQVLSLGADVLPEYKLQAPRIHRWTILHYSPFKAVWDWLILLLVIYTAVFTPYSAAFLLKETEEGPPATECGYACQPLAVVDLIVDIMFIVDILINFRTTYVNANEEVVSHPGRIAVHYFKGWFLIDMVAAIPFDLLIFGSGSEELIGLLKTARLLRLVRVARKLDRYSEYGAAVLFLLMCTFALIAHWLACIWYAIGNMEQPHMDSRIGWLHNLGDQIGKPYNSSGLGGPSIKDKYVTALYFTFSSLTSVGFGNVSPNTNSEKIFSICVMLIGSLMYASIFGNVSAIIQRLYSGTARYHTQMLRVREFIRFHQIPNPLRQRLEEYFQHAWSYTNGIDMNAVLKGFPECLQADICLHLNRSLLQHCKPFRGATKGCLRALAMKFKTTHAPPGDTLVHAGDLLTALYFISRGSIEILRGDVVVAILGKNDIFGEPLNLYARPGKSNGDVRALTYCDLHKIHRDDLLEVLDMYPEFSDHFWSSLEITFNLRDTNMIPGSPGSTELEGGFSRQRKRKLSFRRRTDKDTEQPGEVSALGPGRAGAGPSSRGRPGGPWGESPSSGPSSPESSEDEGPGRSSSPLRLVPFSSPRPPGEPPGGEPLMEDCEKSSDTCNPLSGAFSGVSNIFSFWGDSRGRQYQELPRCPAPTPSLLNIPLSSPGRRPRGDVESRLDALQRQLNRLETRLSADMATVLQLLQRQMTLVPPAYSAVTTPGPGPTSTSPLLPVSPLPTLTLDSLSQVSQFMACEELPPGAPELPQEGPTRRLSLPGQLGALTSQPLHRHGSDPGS
Sequence of Cytochrome P450 3A4 (P08684 whole entry): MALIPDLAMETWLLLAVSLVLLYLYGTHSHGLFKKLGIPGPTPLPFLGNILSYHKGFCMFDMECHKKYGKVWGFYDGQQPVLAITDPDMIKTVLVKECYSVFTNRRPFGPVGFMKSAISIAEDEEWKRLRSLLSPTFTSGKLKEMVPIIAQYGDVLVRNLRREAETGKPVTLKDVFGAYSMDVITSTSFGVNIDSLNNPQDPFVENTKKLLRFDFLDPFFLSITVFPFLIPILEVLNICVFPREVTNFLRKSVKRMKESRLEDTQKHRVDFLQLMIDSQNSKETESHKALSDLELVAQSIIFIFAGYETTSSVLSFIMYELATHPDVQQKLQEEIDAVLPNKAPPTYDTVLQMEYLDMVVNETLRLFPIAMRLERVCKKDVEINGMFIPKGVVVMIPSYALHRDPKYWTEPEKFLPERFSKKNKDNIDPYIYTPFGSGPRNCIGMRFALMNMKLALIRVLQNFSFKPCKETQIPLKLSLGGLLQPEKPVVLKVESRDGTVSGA

SMILES | Ki [1] | Ki [2] | Ki [3] | clearance [4] | half-life [5] | Vd [6] | bioavailability [7] | Ki [8] | IC50 (Cytochrome P450 1A2) | IC50 (Cytochrome P450 2C9) | IC50 (Cytochrome P450 2C19) | IC50 (Cytochrome P450 2D6) | IC50 (Cytochrome P450 3A4) | CL (Liver microsomes [9]) | CL (Liver microsomes [10]) | Kp [11] | fraction unbound [12] | other results
FC(F)(F)COC[C@H]1[C@@H]2CNC[C@@]21c1ccc(Cl)c(Cl)c1 | 631 nM | 347 nM | 56.2 nM | 42 mL/min/kg | 84 min | 3.2 L/kg | 41% |  |  |  |  |  |  |  |  |  |  | Fu (Brain): 0.6%
CCOC[C@H]1[C@@H]2CNC[C@@]21c1ccc(Cl)c(Cl)c1 | 7.94 nM | 0.501 nM | 0.158 nM | 18 mL/min/kg | 72 min | 1.4 L/kg | 61% | 0.676 nM | > 9 µM | > 9 µM | > 9 µM | 4 µM | > 9 µM | 1.2 mL/min/g | 1.3 mL/min/g | 4.6 | 0.014 | IC50 [13]: 1.26 nM; IC50 [14]: 0.158 nM; IC50 [15]: 5.01 nM; Ki [16]: 200 nM; Ki [17]: 158 nM; Ki (Histamine H1 receptor): 1000 nM; Ki [18]: 158 nM; Ki [19]: 200 nM; Ki [20]: 63.1 nM; Ki [21]: 251 nM; Ki [22]: 100 nM; IC50 [23]: 4.2 µM; Ki [24]: 12.6 µM; Ki (Transporter): 0.135 nM; Ki [25]: 13.5 nM; Ki [26]: 0.851 nM
COC[C@H]1[C@@H]2CNC[C@@]21c1ccc(Cl)c(Cl)c1 (relative stereo) | 56.2 nM | 1.74 nM | 0.759 nM | 16 mL/min/kg | 144 min | 2.9 L/kg | 94% | 1.78 nM | > 6 µM | > 6 µM | > 6 µM | > 6 µM | > 6 µM | < 0.5 mL/min/g | 3.8 mL/min/g | 4 | 0.027 | Ki [27]: 0.741 nM; Ki [28]: 4.57 nM; Ki [29]: 85.1 nM
